From ChEMBL document CHEMBL5058577, “EUbOPEN Chemogenomics Library 2 (Multiplex)” (2022)

Tested on: Fibroblast
Test: Multiplex assay against human fibroblast
Type: toxicity, cell-based
Outline: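 Cells were classed with CellPathfinder machine-learning gating, first as Hoechst high-intensity objects or normal cells, then (normal cells) as healthy, pyknosed or fragmented nuclei, and finally (pyknosed cells) as mitotic or apoptotic. Staining of live cells at seeding used Hoechst33342, BioTracker Green Microtubule Cytoskeleton Dye, MitoTracker Red and Annexin V Alexa Fluor 680, with imaging on a CQ1 microscope at 37°C and 5% CO2 after compound addition. Tubulin, mitochondrial-mass and membrane-permeability phenotypes are per cents of healthy-nucleus cells.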

[1] = 12 h, 1 µM, compound concentration 1 uM, replicate 1
[2] = 12 h, 1 µM, compound concentration 1 uM, replicate 2
[3] = 12 h, 10 µM, compound concentration 10 uM, replicate 1
[4] = 12 h, 10 µM, compound concentration 10 uM, replicate 2
[5] = 24 h, 1 µM, compound concentration 1 uM, replicate 1
[6] = 24 h, 1 µM, compound concentration 1 uM, replicate 2
[7] = 24 h, 10 µM, compound concentration 10 uM, replicate 1
[8] = 24 h, 10 µM, compound concentration 10 uM, replicate 2
[9] = 48 h, 1 µM, compound concentration 1 uM, replicate 1
[10] = 48 h, 1 µM, compound concentration 1 uM, replicate 2
[11] = 48 h, 10 µM, compound concentration 10 uM, replicate 1
[12] = 48 h, 10 µM, compound concentration 10 uM, replicate 2

CN(C)C/C=C/C(=O)Nc1ccc(C(=O)N2CCCC(Nc3ncc(Cl)c(-c4c[nH]c5ccccc45)n3)C2)cc1 (centres undefined)
Population Apoptotic (%) [1]: 48%
Population Fragmented Nuclei (%) [1]: 15%
Population Healthy Nuclei (%) [1]: 64%
Population Hoechst High Intensity Objects (%) [1]: 2%
Population Membrane Permeable-Phenotype (%) [1]: 2%
Population Mitochondria Different-Phenotype (%) [1]: 11%
Population Mitotic Cells (%) [1]: 51%
Population Normal (%) [1]: 97%
Population Pyknosed Nuclei (%) [1]: 19%
Population Tubulin-Different-Phenotype (%) [1]: 40%
Total Cell Count [1]: 152
Population Apoptotic (%) [2]: 46%
Population Fragmented Nuclei (%) [2]: 21%
Population Healthy Nuclei (%) [2]: 53%
Population Hoechst High Intensity Objects (%) [2]: 6%
Population Membrane Permeable-Phenotype (%) [2]: 3%
Population Mitochondria Different-Phenotype (%) [2]: 13%
Population Mitotic Cells (%) [2]: 53%
Population Normal (%) [2]: 93%
Population Pyknosed Nuclei (%) [2]: 25%
Total Cell Count [2]: 182
Population Apoptotic (%) [3]: 59%
Population Fragmented Nuclei (%) [3]: 18%
Population Healthy Nuclei (%) [3]: 53%
Population Hoechst High Intensity Objects (%) [3]: 4%
Population Membrane Permeable-Phenotype (%) [3]: 1%
Population Mitochondria Different-Phenotype (%) [3]: 37%
Population Mitotic Cells (%) [3]: 40%
Population Normal (%) [3]: 95%
Population Pyknosed Nuclei (%) [3]: 27%
Population Tubulin-Different-Phenotype (%) [3]: 77%
Total Cell Count [3]: 140
Population Apoptotic (%) [4]: 48%
Population Fragmented Nuclei (%) [4]: 23%
Population Healthy Nuclei (%) [4]: 41%
Population Hoechst High Intensity Objects (%) [4]: 8%
Population Membrane Permeable-Phenotype (%) [4]: 12%
Population Mitochondria Different-Phenotype (%) [4]: 19%
Population Mitotic Cells (%) [4]: 51%
Population Normal (%) [4]: 91%
Population Pyknosed Nuclei (%) [4]: 35%
Population Tubulin-Different-Phenotype (%) [4]: 58%
Total Cell Count [4]: 147
Population Apoptotic (%) [5]: 68%
Population Fragmented Nuclei (%) [5]: 25%
Population Healthy Nuclei (%) [5]: 48%
Population Hoechst High Intensity Objects (%) [5]: 7%
Population Membrane Permeable-Phenotype (%) [5]: 2%
Population Mitochondria Different-Phenotype (%) [5]: 7%
Population Mitotic Cells (%) [5]: 31%
Population Normal (%) [5]: 92%
Population Pyknosed Nuclei (%) [5]: 26%
Population Tubulin-Different-Phenotype (%) [5]: 40%
Total Cell Count [5]: 155
Population Apoptotic (%) [6]: 37%
Population Fragmented Nuclei (%) [6]: 26%
Population Healthy Nuclei (%) [6]: 49%
Population Membrane Permeable-Phenotype (%) [6]: 10%
Population Mitochondria Different-Phenotype (%) [6]: 10%
Population Mitotic Cells (%) [6]: 62%
Population Pyknosed Nuclei (%) [6]: 23%
Population Tubulin-Different-Phenotype (%) [6]: 54%
Total Cell Count [6]: 181
Population Apoptotic (%) [7]: 65%
Population Fragmented Nuclei (%) [7]: 13%
Population Healthy Nuclei (%) [7]: 49%
Population Hoechst High Intensity Objects (%) [7]: 2%
Population Membrane Permeable-Phenotype (%) [7]: 0%
Population Mitochondria Different-Phenotype (%) [7]: 52%
Population Mitotic Cells (%) [7]: 34%
Population Normal (%) [7]: 97%
Population Pyknosed Nuclei (%) [7]: 37%
Population Tubulin-Different-Phenotype (%) [7]: 84%
Total Cell Count [7]: 119
Population Apoptotic (%) [8]: 47%
Population Fragmented Nuclei (%) [8]: 30%
Population Healthy Nuclei (%) [8]: 42%
Population Hoechst High Intensity Objects (%) [8]: 6%
Population Membrane Permeable-Phenotype (%) [8]: 5%
Population Mitochondria Different-Phenotype (%) [8]: 35%
Population Mitotic Cells (%) [8]: 52%
Population Normal (%) [8]: 93%
Population Pyknosed Nuclei (%) [8]: 27%
Population Tubulin-Different-Phenotype (%) [8]: 72%
Total Cell Count [8]: 149
Population Apoptotic (%) [9]: 63%
Population Fragmented Nuclei (%) [9]: 33%
Population Healthy Nuclei (%) [9]: 36%
Population Hoechst High Intensity Objects (%) [9]: 10%
Population Membrane Permeable-Phenotype (%) [9]: 2%
Population Mitochondria Different-Phenotype (%) [9]: 20%
Population Mitotic Cells (%) [9]: 36%
Population Normal (%) [9]: 90%
Population Pyknosed Nuclei (%) [9]: 30%
Population Tubulin-Different-Phenotype (%) [9]: 48%
Total Cell Count [9]: 150
Population Apoptotic (%) [10]: 60%
Population Fragmented Nuclei (%) [10]: 35%
Population Healthy Nuclei (%) [10]: 40%
Population Hoechst High Intensity Objects (%) [10]: 8%
Population Membrane Permeable-Phenotype (%) [10]: 8%
Population Mitochondria Different-Phenotype (%) [10]: 25%
Population Mitotic Cells (%) [10]: 40%
Population Normal (%) [10]: 91%
Population Pyknosed Nuclei (%) [10]: 24%
Population Tubulin-Different-Phenotype (%) [10]: 68%
Total Cell Count [10]: 158
Population Apoptotic (%) [11]: 77%
Population Fragmented Nuclei (%) [11]: 28%
Population Healthy Nuclei (%) [11]: 20%
Population Hoechst High Intensity Objects (%) [11]: 14%
Population Membrane Permeable-Phenotype (%) [11]: 0%
Population Mitochondria Different-Phenotype (%) [11]: 55%
Population Mitotic Cells (%) [11]: 22%
Population Normal (%) [11]: 85%
Population Pyknosed Nuclei (%) [11]: 51%
Population Tubulin-Different-Phenotype (%) [11]: 66%
Total Cell Count [11]: 103
Population Apoptotic (%) [12]: 68%
Population Fragmented Nuclei (%) [12]: 27%
Population Healthy Nuclei (%) [12]: 41%
Population Hoechst High Intensity Objects (%) [12]: 13%
Population Membrane Permeable-Phenotype (%) [12]: 17%
Population Mitochondria Different-Phenotype (%) [12]: 29%
Population Mitotic Cells (%) [12]: 31%
Population Normal (%) [12]: 86%
Population Pyknosed Nuclei (%) [12]: 30%
Population Tubulin-Different-Phenotype (%) [12]: 80%
Total Cell Count [12]: 130
